Test results taken from PubChem BioAssay.
Records with an inconclusive call do not appear.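 Rule for the calls, unless noted: active = viability increase at or above a cutoff of the median across tested compounds plus 3 SD (cut at about 8.5% in these data, passing the limit was not always enough); inconclusive = some gains above the cutoff, reason not given; inactive = the rest.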

Experiments:
[1] = S. cerevisiae growth inhibition in permissive medium (OD615), pilot counter-assay for S. cerevisiae lifespan shortening project, permissive growth control (AID 705;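 active = growth inhibition above 25% in both replicates, a cutoff set 3 SD above the mean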); conditions: OD615, 24 h, at 10 µM, active compounds read high
Summary of the method: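 System: S. cerevisiae with engineered DeaD lifespan system. Medium: SC raffinose/galactose permissive medium. Doses: single compound dose of 10 µM, 0.25% DMSO final. Schedule: 24 h exposure, 30 °C. Measured by: OD615 turbidity read. Read-out: growth inhibition.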

[2] = S. cerevisiae growth inhibition in restrictive medium, OD615, pilot screen, restrictive growth control, yeast lifespan reduction project (AID 706;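 active = growth inhibition above a set limit, 3 SD over mean compound inhibition, in both replicates, cut at about 43% in these data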;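 note: modified DeaD lifespan yeast strain shifted to restrictive glucose medium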); conditions: OD615, 48 h, at 10 µM, active compounds read high
Summary of the method: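 Assay system – genetically modified Saccharomyces cerevisiae, DeaD replicative lifespan assay strain · Medium – CSMM-D glucose medium · Doses – 10 µM compound, 0.25% DMSO · Times – 4 h pre-incubation, 48 h exposure at 30 °C · Signal – optical density at 615 nm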

[3] = doxorubicin toxicity protection in MRP-1 cells – H69AR cells, CellTiter-Glo, duplicate, MRP-1 activator project, pilot screen (AID 807); conditions: H69AR viability with doxorubicin, CellTiter-Glo luminescence; at 10 µM; active compounds read high;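 note: compound pretreatment 18-22 h then 72 h combined with doxorubicin; 0% = doxorubicin alone and 100% = vehicle without doxorubicin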
[4] = viability of HCT116 without oncogenic beta-catenin – human colon tumor cells, pilot screen (AID 823;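 active = cell viability at or below a set limit in both duplicate runs, the limit being the all-compound median minus 4 SD, cut at about 23% in these data, passing the limit was not always enough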;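 note: 0% = wells killed by 20 µM Hyamine and 100% = untreated DMSO cell wells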); conditions: HCT116 beta-catenin knockout viability, CellTiter-Glo, 60 h; at 10 µM; active compounds read low
[5] = viability of PTEN-null HCT116 cells – cell-based, HCT116 clonal line, CellTiter-Glo, pilot screen (AID 824;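 active = viability at or below 27.92% in each of two runs, the all-compound median minus 4 SD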;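 note: 0% = 20 µM Hyamine control and 100% = vehicle cell control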); conditions: HCT116 PTEN-deleted viability, 60 h, at 10 µM, active compounds read low
[6] = RAM pathway blockade in budding yeast – dse1pr::URA3 reporter, 5-FOA selection, pilot screen (AID 869;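 active = inhibition over a set limit, the all-compound mean plus 3 SD, in both replicate runs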;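 note: 0% = DMSO wells with no growth and 100% = 10 µM 1-NA-PP1 with full growth; RAM network block rescues cells from 5-FOA so hits raise OD615 growth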); conditions: S. cerevisiae dse1pr::URA3 5-FOA growth, OD615, 2 d; at 10 µM; active compounds read high; strain carries analog-sensitive mutant Cbk1 kinase
[7] = RAM signaling pathway blockade in yeast – S. cerevisiae, Pdr1DBD-CYC8 efflux-inhibited sensitized strain, primary screen (AID 1298;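 active = RAM network inhibition above 8.4% in each of two replicates, 3 SD over the compound average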;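 note: 0% = DMSO untreated cells without growth and 100% = 10 µM 1-NA-PP1 full growth; higher means more yeast growth rescued from 5-FOA killing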); conditions: S. cerevisiae cbk1-as DSE1-URA3 strain, 5-FOA growth OD615, 2 d; at 50 µM; active compounds read high

Cc1nc2sc(C(c3ccco3)N3CCC(Cc4ccccc4)CC3)c(O)n2n1 (stereo unspecified)
inactive: growth inhibition [1] 0.165% | growth inhibition [2] 4.34% | viability increase [3] 0.64% | viability [4] 95.2% | viability [5] 91.4% | inhibition [6] 1.14% | RAM network inhibition [7] 9.02%

O=C(c1ccc(CS(=O)(=O)c2ccc(Br)cc2)o1)N1CCOCC1
inactive: growth inhibition [1] -10.2% | growth inhibition [2] -12.6% | viability increase [3] -0.67% | viability [4] 104% | viability [5] 97.3% | inhibition [6] 2.23% | RAM network inhibition [7] 0.1%

CC(=O)c1ccc(NC(=O)C2CCCN2S(=O)(=O)c2ccc(F)cc2)cc1 (stereo unspecified)
inactive: growth inhibition [1] -5.81% | growth inhibition [2] 0.06% | viability increase [3] 0.59% | viability [4] 98.5% | viability [5] 96.2% | inhibition [6] 2.9% | RAM network inhibition [7] 1.64%

Cc1cccc(N2CCN(C(=O)C3CCN(c4nnc(-n5cccc5)s4)CC3)CC2C)c1 (stereo unspecified)
inactive: growth inhibition [1] -6.52% | growth inhibition [2] -21.5% | viability increase [3] -1.6% | viability [4] 40.1% | viability [5] 45% | inhibition [6] 0.825% | RAM network inhibition [7] 2.84%

COc1ccc(N(CC(=O)Nc2ccc3c(c2)OCCO3)S(=O)(=O)c2c(C)nn(C)c2C)cc1
inactive: growth inhibition [1] -9.27% | growth inhibition [2] -19.9% | viability increase [3] -2.36% | viability [4] 99.4% | viability [5] 95.9% | inhibition [6] 0.73% | RAM network inhibition [7] 4.15%

COc1cccc(OC)c1C(=O)Nc1ccc2c(c1)OCCO2
inactive: growth inhibition [1] -8.21% | growth inhibition [2] 0.395% | viability increase [3] -0.21% | viability [4] 99.8% | viability [5] 95.9% | inhibition [6] 1.23% | RAM network inhibition [7] 0.51%

c1ccc(-c2csc3ncn4cnnc4c23)cc1
inactive: growth inhibition [1] -7.59% | growth inhibition [2] 2.29% | viability increase [3] -1.06% | viability [4] 97.8% | viability [5] 91.4% | inhibition [6] 1.15% | RAM network inhibition [7] 2.91%

CC(C)CC(NC(=O)c1ccco1)C(=O)Nc1ccc2c(c1)OCCO2 (stereo unspecified)
inactive: growth inhibition [1] 6.21% | growth inhibition [2] 1.03% | viability increase [3] -1.38% | viability [4] 104% | viability [5] 105% | inhibition [6] -0.32% | RAM network inhibition [7] 1.72%

Nc1nc2n(n1)C(c1ccccc1Cl)CC(c1ccc(F)cc1)N2 (stereo unspecified)
inactive: growth inhibition [1] 0.695% | growth inhibition [2] 2.18% | viability increase [3] -0.54% | viability [4] 91.6% | viability [5] 88.8% | inhibition [6] 2.58% | RAM network inhibition [7] 0.48%

CCCc1cc(=O)oc2cc3occ(C)c3cc12
inactive: growth inhibition [1] -10.3% | growth inhibition [2] 2.5% | viability increase [3] -2.52% | viability [4] 93.6% | viability [5] 97.6% | inhibition [6] 1.23% | RAM network inhibition [7] 4.79%

CNC(=O)c1c(NC(=O)c2nc3ccccc3s2)sc2c1CCC2
inactive: growth inhibition [1] 1.6% | growth inhibition [2] -6.17% | viability increase [3] -3.81% | viability [4] 67.5% | viability [5] 61% | inhibition [6] 0.625% | RAM network inhibition [7] 5.05%

CCOc1ccc(Cn2nnc(C(=O)NCc3ccccc3)c2N)cc1
inactive: growth inhibition [1] 2.25% | growth inhibition [2] 3.87% | viability increase [3] 2.17% | viability [4] 93.2% | viability [5] 85.5% | inhibition [6] 0.395% | RAM network inhibition [7] 3.74%

Cc1cc(NC(=O)c2cc(C3CC3)on2)n(-c2ccccc2)n1
inactive: growth inhibition [1] -16.2% | growth inhibition [2] -17.8% | viability increase [3] -0.45% | viability [4] 101% | viability [5] 99.6% | inhibition [6] 0.355% | RAM network inhibition [7] 8.58%

Cc1cc(SCC(=O)OCC(=O)N2CCN(C(=O)c3ccco3)CC2)c(C)cc1Br
inactive: growth inhibition [1] -2.27% | growth inhibition [2] 4.81% | viability increase [3] -2.19% | viability [4] 91.4% | viability [5] 98.2% | inhibition [6] 0.31% | RAM network inhibition [7] 0.4%

COc1ccc(-c2cc3ccccc3n2CC(O)CN2CCN(CCO)CC2)cc1 (stereo unspecified)
inactive: growth inhibition [1] -6.33% | growth inhibition [2] -2.77% | viability increase [3] -3.91% | viability [4] 80.3% | viability [5] 86% | inhibition [6] 0.72% | RAM network inhibition [7] 4.23%

COc1ccc(C(C(=O)NC2CCCC2)N2CCc3ccccc32)cc1 (stereo unspecified)
inactive: growth inhibition [1] -12.6% | growth inhibition [2] -11.4% | viability increase [3] -3.02% | viability [4] 92.8% | viability [5] 87.9% | inhibition [6] 1.26% | RAM network inhibition [7] 1.52%

CCN1CCN(C(=O)C2CCN(S(=O)(=O)c3cccc4cccnc34)CC2)CC1
inactive: growth inhibition [1] -6.23% | growth inhibition [2] 2.11% | viability increase [3] -0.43% | viability [4] 108% | viability [5] 96.3% | inhibition [6] 2.33% | RAM network inhibition [7] 0.98%

COC(=O)C1CCN(C(c2ccc(OC)c(OC)c2)c2sc3nc(C)nn3c2O)CC1 (stereo unspecified)
inactive: growth inhibition [1] 7.23% | growth inhibition [2] 4.6% | viability increase [3] 0.34% | viability [4] 109% | viability [5] 96.9% | inhibition [6] -1.08% | RAM network inhibition [7] 2.68%
